# According to ChEMBL document CHEMBL2375318, “Design, synthesis and antimicrobial activity of novel benzothiazole analogs” (Eur J Med Chem, 2013):
# How the values were obtained:
# Klebsiella pneumoniae = assay: Antimicrobial activity against Klebsiella pneumoniae clinical isolate after 18 to 24 hrs by micro-dilution method; assay type: functional
# Candida albicans [1] = assay: Antifungal activity against Candida albicans clinical isolate after 18 to 24 hrs by micro-dilution method; assay type: functional
# Outline: (§1)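 Broth micro-dilution MIC, fungi. Fresh broth cultures were made in normal saline. Compounds were serially diluted in microtiter plates across 8 concentrations, 100 down to 0.78. Standardized inoculum was 1–2 × 10^7 cfu/ml. Medium was Sabouraud dextrose pH 7.3 ± 0.2. Plates were incubated aerobically at 37 °C for 18–24 h. MIC is the lowest concentration with no visible growth or turbidity versus control. Fluconazole was the reference.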
# Aspergillus niger = assay: Antimicrobial activity against Aspergillus niger clinical isolate after 18 to 24 hrs by micro-dilution method; assay type: functional; outline: as §1
# Escherichia coli = assay: Antimicrobial activity against Escherichia coli ATCC 35218 after 18 to 24 hrs by micro-dilution method; assay type: functional
# Pseudomonas aeruginosa = assay: Antimicrobial activity against Pseudomonas aeruginosa ATCC 27893 after 18 to 24 hrs by micro-dilution method; assay type: functional
# Salmonella typhi = assay: Antimicrobial activity against Salmonella typhi MTCC 3216 after 18 to 24 hrs by micro-dilution method; assay type: functional, Salmonella enterica subsp. enterica serovar Typhi; conditions: Salmonella enterica
# Outline: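 Broth microdilution with twofold serial dilutions from 100 down to 0.78, eight concentrations. Fresh cultures were made up in normal saline, and 0.1 ml of standardized inoculum (1–2 × 10^7 cfu/ml) was added per well. Plates were incubated aerobically at 37 °C for 18–24 h on Mueller-Hinton agar/Luria broth. MIC was the lowest concentration with no visible turbidity compared with the control.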
# Staphylococcus aureus = assay: Antimicrobial activity against Staphylococcus aureus ATCC 25323 after 18 to 24 hrs by micro-dilution method; assay type: functional
# Candida albicans [2] = assay: Antifungal activity against Candida albicans ATCC 90028 after 18 to 24 hrs by micro-dilution metho; assay type: functional; outline: as §1
# Shigella boydii = assay: Antimicrobial activity against Shigella boydii clinical isolate after 18 to 24 hrs by micro-dilution method; assay type: functional
# Pichia kudriavzevii = assay: Antifungal activity against Candida krusei ATCC 6258 after 18 to 24 hrs by micro-dilution method; assay type: functional; outline: as §1
# Candida tropicalis = assay: Antifungal activity against Candida tropicalis ATCC 750 after 18 to 24 hrs by micro-dilution method; assay type: functional; outline: as §1
# [3] = Cytotoxicity against human RBC assessed as hemolytic activity at 100 uM after 1 hr by spectophotometry; assay type: cell-based, Erythrocyte; conditions: red blood cells (RBC), read-out: Activity
# Outline: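 Hemolysis, fresh human blood. RBCs were washed three times in PBS (spun 3000 rpm, 7 min, room temperature) and adjusted to 5×10^8 cells/ml. Cell suspension was added to buffer holding 100 μM compound in 1% v/v DMSO/PBS. Controls were 1% DMSO/PBS and sterile water. Samples were shaken at 37 °C for 1 h, spun at 1300 rpm for 5 min, and supernatant absorbance read at 540 nm.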
# Enterococcus faecalis = assay: Antimicrobial activity against Enterococcus faecalis clinical isolate after 18 to 24 hrs by micro-dilution method; assay type: functional
# Aspergillus fumigatus = assay: Antimicrobial activity against Aspergillus fumigatus clinical isolate after 18 to 24 hrs by micro-dilution method; assay type: functional; outline: as §1
# Cryptococcus neoformans = assay: Antifungal activity against Cryptococcus neoformans clinical isolate after 18 to 24 hrs by micro-dilution method; assay type: functional; outline: as §1
Compound,MIC (Klebsiella pneumoniae),MIC (Candida albicans [1]),MIC (Aspergillus niger),MIC (Escherichia coli),MIC (Pseudomonas aeruginosa),MIC (Salmonella typhi),MIC (Staphylococcus aureus),MIC (Candida albicans [2]),MIC (Shigella boydii),MIC (Pichia kudriavzevii),MIC (Candida tropicalis),"hemolysis at 1 h, 100 µM [3]",MIC (Enterococcus faecalis),MIC (Aspergillus fumigatus),MIC (Cryptococcus neoformans)
Clc1ccccc1-n1cc(CN(Cc2cn(-c3ccccc3Cl)nn2)c2nc3ccccc3s2)nn1,50 µg/mL,> 100 µg/mL,> 100 µg/mL,12.5 µg/mL,12.5 µg/mL,6.25 µg/mL,25 µg/mL,> 100 µg/mL,> 100 µg/mL,> 100 µg/mL,> 100 µg/mL,19.5%,6.25 µg/mL,> 100 µg/mL,> 100 µg/mL
Clc1ccc(-n2cc(CN(Cc3cn(-c4ccc(Cl)cc4Cl)nn3)c3nc4ccccc4s3)nn2)c(Cl)c1,> 100 µg/mL,12.5 µg/mL,1.56 µg/mL,50 µg/mL,> 100 µg/mL,> 100 µg/mL,50 µg/mL,6.25 µg/mL,> 100 µg/mL,6.25 µg/mL,12.5 µg/mL,4.54%,50 µg/mL,1.56 µg/mL,3.12 µg/mL
c1ccc2c(-n3cc(CN(Cc4cn(-c5cccc6ccccc56)nn4)c4nc5ccccc5s4)nn3)cccc2c1,> 100 µg/mL,> 100 µg/mL,> 100 µg/mL,> 100 µg/mL,> 100 µg/mL,> 100 µg/mL,> 100 µg/mL,> 100 µg/mL,> 100 µg/mL,> 100 µg/mL,> 100 µg/mL,34%,> 100 µg/mL,> 100 µg/mL,> 100 µg/mL
O=C(O)c1cn(C2CC2)c2cc(N3CCNCC3)c(F)cc2c1=O [CIPROFLOXACIN],–,–,–,–,3.12 µg/mL,–,–,–,–,–,–,–,–,–,–
CCCCCc1ccc(-n2cc(CN(Cc3cn(-c4ccc(CCCCC)cc4)nn3)c3nc4ccccc4s3)nn2)cc1,> 100 µg/mL,> 100 µg/mL,> 100 µg/mL,> 100 µg/mL,> 100 µg/mL,> 100 µg/mL,> 100 µg/mL,> 100 µg/mL,> 100 µg/mL,> 100 µg/mL,12.5 µg/mL,3.28%,> 100 µg/mL,> 100 µg/mL,> 100 µg/mL
O=[N+]([O-])c1ccc(-n2cc(CN(Cc3cn(-c4ccc([N+](=O)[O-])cc4)nn3)c3nc4ccccc4s3)nn2)cc1,> 100 µg/mL,> 100 µg/mL,> 100 µg/mL,> 100 µg/mL,> 100 µg/mL,> 100 µg/mL,> 100 µg/mL,> 100 µg/mL,> 100 µg/mL,> 100 µg/mL,> 100 µg/mL,27.9%,> 100 µg/mL,> 100 µg/mL,> 100 µg/mL
Fc1ccc(-n2cc(CN(Cc3cn(-c4ccc(F)cc4F)nn3)c3nc4ccccc4s3)nn2)c(F)c1,3.12 µg/mL,> 100 µg/mL,> 100 µg/mL,3.12 µg/mL,3.12 µg/mL,3.12 µg/mL,3.12 µg/mL,> 100 µg/mL,100 µg/mL,> 100 µg/mL,> 100 µg/mL,2.47%,3.12 µg/mL,> 100 µg/mL,> 100 µg/mL
OC(Cn1cncn1)(Cn1cncn1)c1ccc(F)cc1F [FLUCONAZOLE],–,3.12 µg/mL,1.56 µg/mL,–,–,–,–,1.56 µg/mL,–,1.56 µg/mL,1.56 µg/mL,–,–,1.56 µg/mL,0.78 µg/mL
COc1cccc(-n2cc(CN(Cc3cn(-c4cccc(OC)c4)nn3)c3nc4ccccc4s3)nn2)c1,> 100 µg/mL,25 µg/mL,3.12 µg/mL,50 µg/mL,> 100 µg/mL,> 100 µg/mL,100 µg/mL,6.25 µg/mL,> 100 µg/mL,6.25 µg/mL,12.5 µg/mL,7.54%,> 100 µg/mL,3.12 µg/mL,1.56 µg/mL
Clc1ccc(-n2cc(CN(Cc3cn(-c4ccc(Cl)cc4)nn3)c3nc4ccccc4s3)nn2)cc1,50 µg/mL,25 µg/mL,6.25 µg/mL,12.5 µg/mL,6.25 µg/mL,6.25 µg/mL,6.25 µg/mL,6.25 µg/mL,> 100 µg/mL,6.25 µg/mL,12.5 µg/mL,4.35%,3.12 µg/mL,6.25 µg/mL,3.12 µg/mL
Fc1ccccc1-n1cc(CN(Cc2cn(-c3ccccc3F)nn2)c2nc3ccccc3s2)nn1,> 100 µg/mL,> 100 µg/mL,> 100 µg/mL,> 100 µg/mL,> 100 µg/mL,> 100 µg/mL,> 100 µg/mL,> 100 µg/mL,> 100 µg/mL,> 100 µg/mL,> 100 µg/mL,26.5%,> 100 µg/mL,> 100 µg/mL,> 100 µg/mL
Fc1ccc(-n2cc(CN(Cc3cn(-c4ccc(F)c(Cl)c4)nn3)c3nc4ccccc4s3)nn2)cc1Cl,50 µg/mL,25 µg/mL,6.25 µg/mL,25 µg/mL,3.12 µg/mL,6.25 µg/mL,6.25 µg/mL,6.25 µg/mL,100 µg/mL,3.12 µg/mL,12.5 µg/mL,5.32%,3.12 µg/mL,25 µg/mL,1.56 µg/mL
FC(F)(F)Oc1ccc(-n2cc(CN(Cc3cn(-c4ccc(OC(F)(F)F)cc4)nn3)c3nc4ccccc4s3)nn2)cc1,12.5 µg/mL,12.5 µg/mL,12.5 µg/mL,25 µg/mL,25 µg/mL,> 100 µg/mL,12.5 µg/mL,3.12 µg/mL,100 µg/mL,12.5 µg/mL,12.5 µg/mL,9.12%,12.5 µg/mL,25 µg/mL,3.12 µg/mL
Cc1ccc(-n2cc(CN(Cc3cn(-c4ccc(C)c(C)c4)nn3)c3nc4ccccc4s3)nn2)cc1C,> 100 µg/mL,> 100 µg/mL,> 100 µg/mL,> 100 µg/mL,> 100 µg/mL,> 100 µg/mL,> 100 µg/mL,> 100 µg/mL,> 100 µg/mL,> 100 µg/mL,> 100 µg/mL,43%,> 100 µg/mL,> 100 µg/mL,> 100 µg/mL
